Test results as given in ChEMBL document CHEMBL1121477, “Noval antitumor nitrosoureas and related compounds and their reactions with DNA” (1980).
Several values for one entry are separate records, joined by “and”; a condition that tells them apart may be missing. Identical values can stand only once.

What was measured:
[1] = Compound was evaluated for its ability to exhibit alkylating property toward DNA at 5 mM in 180 min; assay type: functional
Method in brief: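 Alkylation was measured with PM2 covalently closed circular DNA (1.2 A280 units, 90% CCC) and 5 mM agent in 200 µL at 37 °C. Aliquots were taken into 20 mM potassium phosphate pH 11.8, 0.4 mM EDTA and 0.5 µg/mL ethidium, heated at 96 °C for 4 min, then rapidly cooled. Fluorescence loss relative to control gives the extent of alkylation.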

[2] = tested on: L1210; assay: Antitumor activity against lymphoid leukemia L1210 cell implanted in mice was measured by number of survivors on day 5 at a dosage of 200 mg/kg (6/6); assay type: functional, Mus musculus
Method in brief: (§1)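 L1210 leukemia cells (10^5) implanted intraperitoneally in mice on day 0. Compounds were suspended in saline plus Tween 80 and injected intraperitoneally within 5 min of preparation, following Cancer Chemotherapy National Service Center specifications; dose is given per day. Read-outs were weight change from day 0 to 5 (treated vs control), survivors on day 5, mean survival time treated/control, and %T/C.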

[3] = Percent ability of compound to produce DNA interstrand cross-links was determined by the ethidium fluorescence assay at 6 hr and compared with antileukemic property; assay type: functional; set-up: concentration or dose not given beside the values
Method in brief: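 λ-DNA (1.0 A260 unit) was incubated with 5 mM compound in 50 mM potassium phosphate pH 7.2 at 37 °C. Aliquots went into 20 mM potassium phosphate pH 11.8, 0.4 mM EDTA and 0.5 µg/mL ethidium, were heated at 96 °C for 3 min and rapidly cooled. Fluorescence relative to control ×100 gives % DNA molecules with ≥1 interstrand cross-link; accuracy about ±2%.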

[4] = tested on: L1210; assay: Antitumor activity against lymphoid leukemia L1210 cell implanted in mice was measured by wt.change of treated mice minus wt. change of control mice at 200 mg/kg from day 0-5 (-1.1/1.4); assay type: functional, Mus musculus; method in brief: as §1
[5] = tested on: L1210; assay: Antitumor activity against lymphoid leukemia L1210 cell implanted in mice was measured by %T/C at a dosage of 200 mg/kg; assay type: functional, Mus musculus; method in brief: as §1
[6] = tested on: L1210; assay: Antitumor activity against lymphoid leukemia L1210 cell implanted in mice was measured by mean survival of mice expressed as treated/control at a dosage of 200 mg/kg (16.4/16.9); assay type: functional, Mus musculus; method in brief: as §1
[7] = tested on: L1210; assay: Antitumor activity against lymphoid leukemia L1210 cell implanted in mice was measured by number of survivors on day 5 at a dosage of 1.3 mg/kg (6/6); assay type: functional, Mus musculus
[8] = tested on: L1210; assay: Antitumor activity against lymphoid leukemia L1210 cell implanted in mice was measured by wt.change of treated mice minus wt. change of control mice at 1.3 mg/kg from day 0-5 (-2.9/0.3); assay type: functional, Mus musculus
[9] = tested on: L1210; assay: Antitumor activity against lymphoid leukemia L1210 cell implanted in mice was measured by mean survival of mice expressed as treated/control at a dosage of 1.3 mg/kg (25.3/9.6); assay type: functional, Mus musculus
[10] = tested on: L1210; assay: Antitumor activity against lymphoid leukemia L1210 cell implanted in mice was measured by %T/C at a dosage of 1.3 mg/kg; assay type: functional, Mus musculus
[11] = tested on: L1210; assay: Antitumor activity against lymphoid leukemia L1210 cell implanted in mice was measured by mean survival of mice expressed as treated/control at a dosage of 200 mg/kg (14.9/9.8); assay type: functional, Mus musculus; method in brief: as §1
[12] = tested on: L1210; assay: Antitumor activity against lymphoid leukemia L1210 cell implanted in mice was measured by wt.change of treated mice minus wt. change of control mice at 200 mg/kg from day 0-5 (-4.4/1.4); assay type: functional, Mus musculus; method in brief: as §1
[13] = tested on: L1210; assay: Antitumor activity against lymphoid leukemia L1210 cell implanted in mice was measured by wt.change of treated mice minus wt. change of control mice at 100 mg/kg from day 0-5 (-2.2/1.4); assay type: functional, Mus musculus; method in brief: as §1
[14] = tested on: L1210; assay: Antitumor activity against lymphoid leukemia L1210 cell implanted in mice was measured by mean survival of mice expressed as treated/control at a dosage of 100 mg/kg (15.4/9.7); assay type: functional, Mus musculus; method in brief: as §1
[15] = tested on: L1210; assay: Antitumor activity against lymphoid leukemia L1210 cell implanted in mice was measured by number of survivors on day 5 at a dosage of 100 mg/kg (6/6); assay type: functional, Mus musculus; method in brief: as §1
[16] = tested on: L1210; assay: Antitumor activity against lymphoid leukemia L1210 cell implanted in mice was measured by %T/C at a dosage of 100 mg/kg; assay type: functional, Mus musculus; method in brief: as §1
[17] = tested on: L1210; assay: Antitumor activity against lymphoid leukemia L1210 cell implanted in mice was measured by mean survival of mice expressed as treated/control at a dosage of 1 mg/kg (12.3/10.5); assay type: functional, Mus musculus
[18] = tested on: L1210; assay: Antitumor activity against lymphoid leukemia L1210 cell implanted in mice was measured by %T/C at a dosage of 1 mg/kg; assay type: functional, Mus musculus
[19] = tested on: Mus musculus; assay: Antitumor activity against lymphoid leukemia L1210 cell implanted in mice was measured by %T/C at a dosage of 0.9 mg/kg; assay type: functional
[20] = tested on: Mus musculus; assay: Antitumor activity against lymphoid leukemia L1210 cell implanted in mice was measured by mean survival of mice expressed as treated/control at a dosage of 0.9 mg/kg (15.6/11.1); assay type: functional
[21] = tested on: Mus musculus; assay: Antitumor activity against lymphoid leukemia L1210 cell implanted in mice was measured by wt.change of treated mice minus wt. change of control mice at 0.9 mg/kg from day 0-5 (-1.4/0.4); assay type: functional
[22] = tested on: Mus musculus; assay: Antitumor activity against lymphoid leukemia L1210 cell implanted in mice was measured by number of survivors on day 5 at a dosage of 0.9 mg/kg (6/6); assay type: functional
[23] = tested on: L1210; assay: Antitumor activity against lymphoid leukemia L1210 cell implanted in mice was measured by %T/C on a 1-9 day schedule; assay type: functional, Mus musculus

O=S(=O)(OCCCl)C(F)(F)F showed an Alkylation [1] of 40%.
CS(=O)(=O)OCCCl gave an Alkylation [1] of 0%.
For CCN(N=O)C(N)=O, the Alkylation [1] was 53%.
With Cc1ccc(S(=O)(=O)OCCCl)cc1 the Alkylation [1] was 0%.
For O=NN(CCSCCO)C(=O)NC1CCCCC1, the Survivals [2] was 6, the Activity [3] was 0% and the Change in weight [4] was -1.1 g. The Alkylation [1] was 96%, the T/C [5] was 110% and the Mean survival [6] was 16.4 time day-1.
NC(=O)N(CCCl)N=O gave a Survivals [7] of 6, an Activity [3] of 37% and an Alkylation [1] of 70%. The Change in weight [8] was -2.9 g, the Mean survival [9] was 25.3 time day-1 and the T/C [10] was 263%.
For O=NN(CCOCCCl)C(=O)NC1CCCCC1, the Survivals [2] was 6, the Mean survival [11] was 14.9 time day-1 and the Activity [3] was 0%. For the same compound, the Alkylation [1] was 66%, the Change in weight [12] was -4.4 g and the T/C [5] was 152%.
O=[N+]([O-])c1ccc(S(=O)(=O)OCCCl)cc1 gave an Alkylation [1] of 0%.
With O=NN(CC[S+]([O-])CCCl)C(=O)NC1CCCCC1 (stereo not given) the Change in weight [13] was -2.2 g, the Activity [3] was 0% and the Alkylation [1] was 84%. The Mean survival [14] was 15.4 time day-1, the Survivals [15] was 6 and the T/C [16] was 159%.
Compound Cc1ccc(S(=O)(=O)N(CCCl)N=O)cc1 has a Mean survival [17] of 12.3 time day-1, an Activity [3] of 0% and a T/C [18] of 117%.
In the case of CCOC(=O)N(CCCl)N=O, the T/C [19] was 140%, the Activity [3] was 12% and 24% and 28% and the Mean survival [20] was 15.6 time day-1. It also gave a Change in weight [21] of -1.4 g and a Survivals [22] of 6.
Compound CC(=O)N(CCCl)N=O has an Activity [3] of 44%.
In the case of O=NN(CCCl)C(=O)OCCCSSCCCOC(=O)N(CCCl)N=O, the T/C [23] was 136% and the Activity [3] was 8% and 25% and 21%.
